Assay results reported in ChEMBL document CHEMBL4308887, “Synthesis and biological evaluation of clovamide analogues with catechol functionality as potent Parkinson's disease agents in vitro and in vivo” (Bioorg Med Chem Lett, 2019).
The source made the active and inactive calls. The rule behind the calls is not given here.

Key:
[1] = tested on: SH-SY5Y; assay: Neuroprotection against H2O2-induced cell death in human SH-SY5Y cells assessed as cell viability at 10 uM preincubated for 6 hrs followed by H2O2 addition and measured after 24 hrs by MTT assay relative to control; type: functional; conditions: read-out: Activity
How it was run: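 SH-SY5Y cells pretreated with 1 at 1 or 10 μM, then exposed to 600 μM H₂O₂. Viability by MTT, expressed as % of control. DMSO below 0.1%. Mean ± S.E.M. of three independent experiments.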

[2] = tested on: SH-SY5Y; assay: Protection against H2O2-induced oxidative stress in human SH-SY5Y cells assessed as reduction in reactive oxygen species level preincubated for 6 hrs followed by H2O2 addition and measured after 24 hrs by DHE dye based flow cytometry; type: functional, cell-based
[3] = tested on: SH-SY5Y; assay: Protection against H2O2-induced oxidative stress in human SH-SY5Y cells assessed as reactive oxygen species level at 1 uM preincubated for 6 hrs followed by H2O2 addition and measured after 24 hrs by DHE dye based flow cytometry (reference value: 18.6%); type: functional
[4] = tested on: SH-SY5Y; assay: Induction of oxidative stress in non-stimulated human SH-SY5Y cells assessed as reactive oxygen species level at 10 uM after 6 hrs by DHE dye based flow cytometry (reference value: 4.8%); type: cell-based
[5] = tested on: SH-SY5Y; assay: Protection against H2O2-induced mitochondrial dysfunction in human SH-SY5Y cells assessed as mitochondrial membrane potential at 1 uM preincubated for 6 hrs followed by H2O2 addition and measured after 24 hrs by Rh123 staining based flow cytometry (reference value: 26.31 +/- 3.32%); type: functional
How it was run: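 ΔΨm examined by inverted fluorescence microscopy and flow cytometry after pretreatment (1, 10 μM) and 600 μM H₂O₂. Reported as % of control. Mean ± S.E.M., three independent experiments.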

[6] = tested on: SH-SY5Y; assay: Protection against H2O2-induced oxidative stress in human SH-SY5Y cells assessed as increase in SOD activity preincubated for 6 hrs followed by H2O2 addition and measured after 24 hrs by xanthine oxidase method; type: functional, cell-based
How it was run: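 Cellular SOD activity (units) and MDA content (μmol/g) measured in SH-SY5Y after pretreatment (1, 10 μM) and 600 μM H₂O₂. Mean ± S.E.M. of three independent experiments.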

[7] = tested on: SH-SY5Y; assay: Induction of apoptosis in non-stimulated human SH-SY5Y cells assessed as effect on ratio of Bax/Bcl2 expression at 1 to 10 uM measured after 6 hrs by Western blot analysis; type: cell-based
How it was run: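 Bax, Bcl-2 and cleaved caspase-3 measured by western blot in SH-SY5Y cells given 1 alone, with β-actin as internal standard. Mean ± S.E.M. of three independent experiments.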

[8] = tested on: Mus musculus; assay: Anti-parkinson's activity in MPTP-induced C57Bl/6 mouse model of Parkinson's disease assessed as restoration of motor ability by measuring increase in time spent on rota-rod at 10 to 20 mg/kg, ig pretreated for 10 days followed by MPTP challenge measured 4 to 72 hrs post MPTP addition for 3 mins by rota rod test; type: functional, organism-based
How it was run: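 MPTP-intoxicated mice given 1 orally at 10 or 20 mg/kg. Time retained on a rotating rod recorded 4, 24, 48 and 72 h after MPTP. Mean ± S.D., n = 6 mice/group.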

[9] = tested on: Mus musculus; assay: Anti-parkinson's activity in MPTP-induced C57Bl/6 mouse model of Parkinson's disease assessed as increase in tyrosine hydroxylase expression in substantia nigra at 10 to 20 mg/kg, ig pretreated for 10 days followed by MPTP challenge measured 10 days post MPTP addition by DAB staining based immunohistochemistry method; type: functional, organism-based
How it was run: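 Tissue taken 10 days after MPTP injection from mice dosed orally with 1 (10 or 20 mg/kg). TH in SNpc and striatum by western blot, and by DAB immunostaining. Three of the mice per group analysed. Mean ± S.D., n = 6 mice/group.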

[10] = tested on: Mus musculus; assay: Anti-parkinson's activity in MPTP-induced C57Bl/6 mouse model of Parkinson's disease assessed as decrease in cleaved caspase3 expression in substantia nigra at 10 to 20 mg/kg, ig pretreated for 10 days followed by MPTP challenge measured 10 days post MPTP addition by Western blot analysis; type: functional, organism-based
How it was run: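 Substantia nigra from MPTP mice. Bax, Bcl-2 and cleaved caspase-3 measured by western blot, with Bcl-2/Bax ratio by densitometry. Mean ± S.D., n = 6 mice/group.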

[11] = tested on: Mus musculus; assay: Anti-parkinson's activity in MPTP-induced C57Bl/6 mouse model of Parkinson's disease assessed as increase in SOD activity in striatum administered intragastrically pretreated for 10 days followed by MPTP challenge measured 10 days post MPTP addition by xanthine oxidase method; type: functional, organism-based
How it was run: (§1)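 Striatum and SNpc from MPTP-treated mice dosed orally with 1 at 10 or 20 mg/kg. MDA level and SOD activity measured. Mean ± S.D., n = 6 mice/group.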

[12] = tested on: Mus musculus; assay: Anti-parkinson's activity in MPTP-induced C57Bl/6 mouse model of Parkinson's disease assessed as reduction in MDA level in substantia nigra administered intragastrically pretreated for 10 days followed by MPTP challenge measured 10 days post MPTP addition by thiobarbituric acid method; type: functional, organism-based; how it was run: as §1
[13] = Cmax in Sprague-Dawley rat at 25 mg/kg, po by LC-MS/MS analysis; type: ADME, organism-based; set-up: dose 25 mg/kg, route oral; conditions: in vivo
How it was run: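 Male Sprague–Dawley rats dosed with 1 at 5 mg/kg i.v. (vehicle 5% DMSO, 2% F68, 93% saline) or 25 mg/kg p.o. (0.5% methylcellulose with 1% Tween 80). Orbital blood sampled at 0.083–24 h, 12 time points. Plasma PK parameters derived. Mean ± SD, n = 3.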

[14] = Oral bioavailability in Sprague-Dawley rat at 25 mg/kg by LC-MS/MS analysis; type: ADME, organism-based; conditions: in vivo
How it was run: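 Male Sprague–Dawley rats (n = 3) dosed i.v. 5 mg/kg (5% DMSO, 2% F68, 93% saline) or p.o. 25 mg/kg (0.5% methylcellulose, 1% Tween 80). Orbital blood at 0.083–24 h (12 points). Plasma concentration–time profiles gave Cl, Vdss, AUC, T1/2, Tmax, Cmax, MRT and absolute F.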

[15] = Activation of PI3K/Akt/mTOR signaling in human SH-SY5Y cells assessed as up regulation of H2O2-induced HO-1 expression at 10 uM preincubated for 6 hrs followed by H2O2 addition and after 24 hrs in presence of MEK1/2 inhibitor U0126 by Western blot analysis; type: cell-based
How it was run: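 SH-SY5Y cells preincubated 1 h with one inhibitor: SB203580 10 μM, LY294002 5 μM, U0126 10 μM, SP600125 5 μM or rapamycin 100 nM. Then 1 (10 μM) for 6 h, then 600 μM H₂O₂. HO-1 measured by western blot and densitometry. Mean ± S.E.M., three independent experiments.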

[16] = Activation of PI3K/Akt/mTOR signaling in human SH-SY5Y cells assessed as increase in AKT phosphorylation after 5 to 360 mins by Western blot analysis; type: cell-based
How it was run: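 SH-SY5Y cells, unstimulated, exposed to 1 for 5, 15, 30, 60, 120, 240 or 360 min. Phospho-AKT and phospho-mTOR measured by western blot, reported as p-AKT/t-AKT and p-mTOR/t-mTOR ratios after densitometry. Mean ± S.E.M. of three independent experiments.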

[17] = tested on: SH-SY5Y; assay: Cytotoxicity against non-stimulated human SH-SY5Y cells assessed as effect on cell viability at 1 to 100 uM measured after 24 hrs by MTT assay

With COC(=O)[C@H](Cc1ccccc1)NC(=O)/C=C/c1ccc(O)c(O)c1 [N-CAFFEOYL-PHENYLALANINE METHYL ESTER] the viability at 10 µM [1] was 80.8 to 89%, the Activity [2] was “Dose-dependent effect” and the Activity [3] was 14%. For the same compound, the Activity [4] was 7.3%, the Activity [5] was 79.4% and the Activity [6] was “Dose-dependent effect”. The Activity [7] was “Non-Toxic”, the Activity [8] was “Active” and the Activity [9] was “Active”. The Activity [10] was “Active”, the Activity [11] was “Dose-dependent effect” and the Activity [12] was “Dose-dependent effect”. For the same compound, the Cmax [13] was 808 ng/mL, the bioavailability [14] was 15.2% and the Activity [15] was “Active”. For the same compound, the Activity [16] was “Active” and the Activity [17] was “Non-Toxic”.
